According to ChEMBL document CHEMBL1147016, “Vasorelaxant activity of phthalazinones and related compounds” (Bioorg Med Chem Lett, 2006):

Assays:
[1] = target: T1, Alpha-1D adrenergic receptor (Rattus norvegicus, UniProt P23944); assay: Vasorelaxation of phenylephrine-stimulated Wistar rat aorta contraction; format: functional, tissue-based
T1 sequence (P23944 whole entry): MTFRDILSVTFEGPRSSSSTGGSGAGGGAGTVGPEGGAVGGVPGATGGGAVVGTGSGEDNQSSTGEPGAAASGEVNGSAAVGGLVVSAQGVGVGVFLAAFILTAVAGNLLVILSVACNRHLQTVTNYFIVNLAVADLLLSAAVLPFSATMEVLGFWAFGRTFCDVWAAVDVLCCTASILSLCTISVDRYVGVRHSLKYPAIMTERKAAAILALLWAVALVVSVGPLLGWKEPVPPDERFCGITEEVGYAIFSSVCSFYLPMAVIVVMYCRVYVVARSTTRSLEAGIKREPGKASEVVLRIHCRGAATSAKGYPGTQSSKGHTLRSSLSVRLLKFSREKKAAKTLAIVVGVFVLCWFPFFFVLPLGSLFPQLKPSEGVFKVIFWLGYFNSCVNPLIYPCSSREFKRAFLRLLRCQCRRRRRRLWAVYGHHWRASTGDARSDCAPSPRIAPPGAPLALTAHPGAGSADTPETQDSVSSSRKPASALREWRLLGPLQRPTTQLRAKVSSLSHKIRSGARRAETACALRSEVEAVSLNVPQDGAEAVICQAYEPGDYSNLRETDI
Summary of the method: (§1)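 Isolated rat aorta rings equilibrated 1 h at 2 g resting tension in Krebs solution, changed periodically. Contracted with 10^-5 M phenylephrine; at steady maximal contraction compounds added progressively over 30 min up to 10^-5 M or 10^-4 M. Responses read after 30 min as % relaxation of PE contraction; EC50 calculated when relaxation exceeded 60%.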

[2] = target: T2, Alpha-1D adrenergic receptor (Rattus norvegicus) (UniProt P23944); assay: Inhibition of phenylephrine-stimulated Wistar rat aorta contraction at 10 uM; format: functional, tissue-based; set-up: scale not given: the % may be the effect or the level left; summary of the method: as §1
T2 sequence (whole entry): T1 sequence (P23944 whole entry)

[3] = target: T2, Alpha-1D adrenergic receptor (Rattus norvegicus); assay: Inhibition of phenylephrine-stimulated Wistar rat aorta contraction at 100 uM; format: functional, tissue-based; set-up: scale not given: the % may be the effect or the level left; summary of the method: as §1
[4] = target: T3, Alpha-1A adrenergic receptor (Rattus norvegicus, UniProt P43140); assay: Vasorelaxation of noradrenaline-stimulated Wistar rat vas deferens contraction; format: functional, tissue-based
T3 sequence (P43140 whole entry): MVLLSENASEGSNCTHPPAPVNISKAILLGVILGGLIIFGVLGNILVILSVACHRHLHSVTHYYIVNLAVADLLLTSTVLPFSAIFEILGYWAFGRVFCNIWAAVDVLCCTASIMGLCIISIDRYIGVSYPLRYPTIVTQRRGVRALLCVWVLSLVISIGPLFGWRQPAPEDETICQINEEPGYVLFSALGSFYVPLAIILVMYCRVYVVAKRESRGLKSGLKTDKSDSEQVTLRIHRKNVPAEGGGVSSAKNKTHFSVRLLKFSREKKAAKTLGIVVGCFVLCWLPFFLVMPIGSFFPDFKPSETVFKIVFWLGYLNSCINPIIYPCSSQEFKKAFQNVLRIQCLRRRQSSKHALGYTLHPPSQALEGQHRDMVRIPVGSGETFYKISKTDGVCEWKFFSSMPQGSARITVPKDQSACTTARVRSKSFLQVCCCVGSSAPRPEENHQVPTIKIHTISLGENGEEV
Summary of the method: (§2)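 Wistar rat vas deferens cleaned of connective tissue, held in Krebs–Henseleit at 37 °C, 95% O2–5% CO2, 1 g resting tension. Control noradrenaline concentration–response curve obtained, tissue then equilibrated with a fixed compound concentration for at least 30 min before a second NA curve. Time-matched controls; responses as % of control maximum; means ± SE.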

[5] = target: T4, Alpha-1A adrenergic receptor (Rattus norvegicus) (UniProt P43140); assay: Inhibition of noradrenaline-stimulated Wistar rat vas deferens contraction at 1 uM; format: functional; summary of the method: as §2
T4 sequence (whole entry): T3 sequence (P43140 whole entry)

[6] = target: T4, Alpha-1A adrenergic receptor (Rattus norvegicus); assay: Affinity to Adrenergic alpha-1A receptor in Wistar rat vas deferens; format: tissue-based; summary of the method: as §2
[7] = target: T4, Alpha-1A adrenergic receptor (Rattus norvegicus); assay: Inhibition of noradrenaline-stimulated Wistar rat vas deferens contraction at 10 uM; format: functional; summary of the method: as §2
[8] = target: T2, Alpha-1D adrenergic receptor (Rattus norvegicus); assay: Affinity to Adrenergic Alpha-1D receptor in Wistar rat aorta; format: tissue-based
Summary of the method: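 Rat aorta rings stabilised, then cumulative vasoconstrictor additions until plateau; contraction as % of control response. Protocol repeated after 30 min compound incubation.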

[9] = target: T5, Alpha-1B adrenergic receptor (Rattus norvegicus) (UniProt P15823); assay: Affinity to Adrenergic alpha-1B receptor in Wistar rat spleen; format: tissue-based
T5 sequence (whole entry): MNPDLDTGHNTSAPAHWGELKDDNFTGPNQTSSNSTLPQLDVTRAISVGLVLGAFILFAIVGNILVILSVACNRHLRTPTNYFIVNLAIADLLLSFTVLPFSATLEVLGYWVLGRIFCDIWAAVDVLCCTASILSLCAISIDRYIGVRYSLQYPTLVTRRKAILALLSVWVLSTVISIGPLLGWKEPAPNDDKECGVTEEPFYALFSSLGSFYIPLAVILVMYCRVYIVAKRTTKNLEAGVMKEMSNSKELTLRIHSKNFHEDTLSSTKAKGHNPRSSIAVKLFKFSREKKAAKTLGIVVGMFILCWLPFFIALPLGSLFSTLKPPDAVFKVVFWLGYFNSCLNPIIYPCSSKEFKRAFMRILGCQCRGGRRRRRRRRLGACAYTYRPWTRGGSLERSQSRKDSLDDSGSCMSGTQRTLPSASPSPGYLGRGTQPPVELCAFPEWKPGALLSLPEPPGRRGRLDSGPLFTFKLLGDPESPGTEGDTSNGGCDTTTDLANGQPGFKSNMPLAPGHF
Summary of the method: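 Longitudinal rat spleen strips at 1 g tension in Krebs, 37 °C. After stabilisation, single 10^-4 M phenylephrine dose, washout, then PE dose–response curves on two separate strips, control and after 30 min incubation with compound. Values as % of the first PE response.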

Structure (SMILES) | EC50 [1] [µM] | Activity [2] [%] | other results
COc1ccc(Cc2nn(C(C)(C)C)c(=O)c3ccccc23)cc1OC | 10 | – | –
Oc1nnc(Cc2ccc3ccccc3c2)c2ccccc12 | > 10 | 43.9 | –
OC1(Cc2ccc3c(c2)OCO3)c2ccccc2C2=NCCN21 (stereo unspecified) | – | 47 | –
CCn1nc(Cc2ccc(SC)cc2)c2ccccc2c1=O | > 100 | – | –
COc1ccc(CCc2cc(O)cc(OC)c2C(=O)N2CCCCC2)cc1 | – | – | Activity [3]: 51%
C=CCn1nc(Cc2ccc(OC)c(OC)c2)c2ccccc2c1=O | 9.8 | – | –
COc1ccc(CC(=O)c2ccccc2C(=O)N2CCCCC2)cc1OC | – | 30 | –
COc1ccc(C(=O)C(=O)c2ccccc2C(=O)N2CCCCC2)cc1OC | – | 70 | –
O=c1[nH]nc(Cc2ccccc2)c2ccccc12 | ≤ 10 | 53 | –
COc1ccc(CCc2cc(O)cc(OC)c2C(=O)O)cc1 | – | – | Activity [3]: 34%
CSc1ccc(Cc2nn(-c3ccc(Br)cc3)c(=O)c3ccccc23)cc1 | > 100 | – | –
COc1ccc(Cc2nn(C)c(=O)c3ccccc23)cc1 | < 100 | – | Activity [3]: 61.6%
Cn1nc(Cc2ccccc2)c2ccccc2c1=O | ≤ 10 | 55.7 | EC50 [4]: 1.5 µM; inhibition [5]: 36.6%; pD'2 [6]: 5.8; inhibition [7]: 98.8%
CSc1ccc(Cc2nn(C(C)(C)C)c(=O)c3ccccc23)cc1 | > 100 | – | –
Oc1nnc(Cc2ccccc2Cl)c2ccccc12 | 1.9 | 76.3 | –
Cn1nc(Cc2ccc(Cl)c(Cl)c2)c2ccccc2c1=O | 4.9 | 60.3 | –
Cn1nc(Cc2ccccc2Cl)c2ccccc2c1=O | 1.4 | 84 | –

Structure (SMILES) | EC50 [1] [µM] | Activity [2] [%] | other results
COc1cc(Cc2nn(C)c(=O)c3ccccc23)cc(OC)c1OC | > 10 | 16.7 | –
CSc1ccc(Cc2n[nH]c(=O)c3ccccc23)cc1 | 5.5 | – | –
Oc1nnc(Cc2cccc3ccccc23)c2ccccc12 | 4.4 | 79.2 | –
O=c1c2ccccc2c(Cc2ccc(Cl)cc2)nn1-c1ccc(Br)cc1 | > 30 | – | –
COc1ccc(Cc2nn(C)c(=O)c3ccccc23)cc1OC | 2.2 | 67.7 | –
O=c1c2ccccc2c(Cc2ccc(Cl)cc2)nn1-c1ccccc1 | > 100 | – | –
COc1ccc(Cc2nnc(O)c3ccccc23)cc1 | > 10 | – | Activity [3]: 39.3%
CSc1ccc(Cc2nn(C)c(=O)c3ccccc23)cc1 | 0.93 | 87.2 | –
COc1ccc(Cc2nnc(O)c3ccccc23)cc1OC | 3.7 | 83.8 | –
Oc1nnc(Cc2ccc(Cl)cc2Cl)c2ccccc12 | < 10 | 61.3 | –
Cn1nc(Cc2ccc3c(c2)OCO3)c2ccccc2c1=O | 0.93 | 90.2 | –
C=CCn1nc(Cc2ccc(SC)cc2)c2ccccc2c1=O | > 100 | – | –
O=c1[nH]nc(Cc2ccc(Cl)cc2)c2ccccc12 | 0.79 | – | EC50 [4]: 3.9 µM
Cn1nc(Cc2ccc(Cl)cc2Cl)c2ccccc2c1=O | 1.2 | 80.7 | –
CCn1nc(Cc2ccc(OC)c(OC)c2)c2ccccc2c1=O | 5.3 | – | –
Cn1nc(Cc2cccc3ccccc23)c2ccccc2c1=O | 14 | 39.8 | –
Oc1nnc(Cc2ccc(Cl)cc2)c2ccccc12 | – | 89.9 | inhibition [5]: 16.3%; pD'2 [6]: 5.4; inhibition [7]: 76.3%

The next lines start with results.

EC50 [1] [µM] | Activity [2] [%] | Structure (SMILES) | other results
> 100 | – | CCCCn1nc(Cc2ccc(SC)cc2)c2ccccc2c1=O | –
> 100 | – | COc1ccc(Cc2nn(-c3ccc(Br)cc3)c(=O)c3ccccc23)cc1OC | –
> 100 | – | COc1ccc(Cc2nn(-c3ccccc3)c(=O)c3ccccc23)cc1OC | –
– | 66 | CSc1ccc(Cc2nnc(O)c3ccccc23)cc1 | –
2.9 | 86.7 | Oc1nnc(Cc2ccc3c(c2)OCO3)c2ccccc12 | EC50 [4]: 3 µM; inhibition [5]: 24.3%; pD'2 [6]: 5.5; inhibition [7]: 78.8%
1.3 | – | CCn1nc(Cc2ccc(Cl)cc2)c2ccccc2c1=O | –
> 100 | – | CCCCn1nc(Cc2ccc(Cl)cc2)c2ccccc2c1=O | –
2.6 | – | C=CCn1nc(Cc2ccc(Cl)cc2)c2ccccc2c1=O | EC50 [4]: 4.4 µM; inhibition [5]: 16.9%; pD'2 [6]: 5.4; inhibition [7]: 70.4%
> 100 | – | CSc1ccc(Cc2nn(-c3ccccc3)c(=O)c3ccccc23)cc1 | –
> 100 | – | CSc1ccc(Cc2nn(-c3ccc([N+](=O)[O-])cc3)c(=O)c3ccccc23)cc1 | –
0.43 | 99.3 | Cn1nc(Cc2ccc(Cl)cc2)c2ccccc2c1=O | pD'2 [8]: 5.4; EC50 [4]: 0.81 µM; inhibition [5]: 61.5%; pD'2 [9]: 5.55; pD'2 [6]: 6.1; inhibition [7]: 95.4%
≤ 10 | 53.8 | Oc1nnc(Cc2ccc(Cl)c(Cl)c2)c2ccccc12 | –
> 100 | – | COc1ccc(Cc2nn(-c3ccc([N+](=O)[O-])cc3)c(=O)c3ccccc23)cc1OC | –
> 10 | 44.6 | Cn1nc(Cc2ccc3ccccc3c2)c2ccccc2c1=O | –
> 100 | – | COc1cc(Cc2nnc(O)c3ccccc23)cc(OC)c1OC | Activity [3]: 34.3%
29 | – | O=c1c2ccccc2c(Cc2ccc(Cl)cc2)nn1-c1ccc([N+](=O)[O-])cc1 | –
> 100 | – | CC(C)(C)n1nc(Cc2ccc(Cl)cc2)c2ccccc2c1=O | –
5.4 | – | CCCCn1nc(Cc2ccc(OC)c(OC)c2)c2ccccc2c1=O | –
